Measurements taken from BindingDB's records for doi:10.1016/j.bmcl.2012.04.051 (Ajinomoto Pharmaceuticals, 2012).

Target: Voltage-dependent N-type calcium channel subunit alpha-1B (Homo sapiens, UniProt Q00975)
Experiment: Inhibition of N-type voltage-dependent calcium channel CaV2.2 in human IMR32 cells assessed as inhibition of KCl-induced increase in intracellular calcium concentration preincubated for 4 to 5 mins before KCl challenge
Summary of the method: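 IMR-32 cells on poly-L-lysine/collagen dishes, differentiated with 1 mM dibutyl-cAMP and 2.5 µM bromodeoxyuridine for 10–14 days. Loaded with 2.5 µM fura-2/AM, 37 °C, 30 min. HEPES recording medium with 1 µM nifedipine throughout. Calcium rise evoked by 60 mM KCl for 6 s, repeated every 5 min. Compound at 0.1, 1 or 10 µM; IC50 from ≥2 independent experiments.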

Sequence of Voltage-dependent N-type calcium channel subunit alpha-1B (Q00975 whole entry): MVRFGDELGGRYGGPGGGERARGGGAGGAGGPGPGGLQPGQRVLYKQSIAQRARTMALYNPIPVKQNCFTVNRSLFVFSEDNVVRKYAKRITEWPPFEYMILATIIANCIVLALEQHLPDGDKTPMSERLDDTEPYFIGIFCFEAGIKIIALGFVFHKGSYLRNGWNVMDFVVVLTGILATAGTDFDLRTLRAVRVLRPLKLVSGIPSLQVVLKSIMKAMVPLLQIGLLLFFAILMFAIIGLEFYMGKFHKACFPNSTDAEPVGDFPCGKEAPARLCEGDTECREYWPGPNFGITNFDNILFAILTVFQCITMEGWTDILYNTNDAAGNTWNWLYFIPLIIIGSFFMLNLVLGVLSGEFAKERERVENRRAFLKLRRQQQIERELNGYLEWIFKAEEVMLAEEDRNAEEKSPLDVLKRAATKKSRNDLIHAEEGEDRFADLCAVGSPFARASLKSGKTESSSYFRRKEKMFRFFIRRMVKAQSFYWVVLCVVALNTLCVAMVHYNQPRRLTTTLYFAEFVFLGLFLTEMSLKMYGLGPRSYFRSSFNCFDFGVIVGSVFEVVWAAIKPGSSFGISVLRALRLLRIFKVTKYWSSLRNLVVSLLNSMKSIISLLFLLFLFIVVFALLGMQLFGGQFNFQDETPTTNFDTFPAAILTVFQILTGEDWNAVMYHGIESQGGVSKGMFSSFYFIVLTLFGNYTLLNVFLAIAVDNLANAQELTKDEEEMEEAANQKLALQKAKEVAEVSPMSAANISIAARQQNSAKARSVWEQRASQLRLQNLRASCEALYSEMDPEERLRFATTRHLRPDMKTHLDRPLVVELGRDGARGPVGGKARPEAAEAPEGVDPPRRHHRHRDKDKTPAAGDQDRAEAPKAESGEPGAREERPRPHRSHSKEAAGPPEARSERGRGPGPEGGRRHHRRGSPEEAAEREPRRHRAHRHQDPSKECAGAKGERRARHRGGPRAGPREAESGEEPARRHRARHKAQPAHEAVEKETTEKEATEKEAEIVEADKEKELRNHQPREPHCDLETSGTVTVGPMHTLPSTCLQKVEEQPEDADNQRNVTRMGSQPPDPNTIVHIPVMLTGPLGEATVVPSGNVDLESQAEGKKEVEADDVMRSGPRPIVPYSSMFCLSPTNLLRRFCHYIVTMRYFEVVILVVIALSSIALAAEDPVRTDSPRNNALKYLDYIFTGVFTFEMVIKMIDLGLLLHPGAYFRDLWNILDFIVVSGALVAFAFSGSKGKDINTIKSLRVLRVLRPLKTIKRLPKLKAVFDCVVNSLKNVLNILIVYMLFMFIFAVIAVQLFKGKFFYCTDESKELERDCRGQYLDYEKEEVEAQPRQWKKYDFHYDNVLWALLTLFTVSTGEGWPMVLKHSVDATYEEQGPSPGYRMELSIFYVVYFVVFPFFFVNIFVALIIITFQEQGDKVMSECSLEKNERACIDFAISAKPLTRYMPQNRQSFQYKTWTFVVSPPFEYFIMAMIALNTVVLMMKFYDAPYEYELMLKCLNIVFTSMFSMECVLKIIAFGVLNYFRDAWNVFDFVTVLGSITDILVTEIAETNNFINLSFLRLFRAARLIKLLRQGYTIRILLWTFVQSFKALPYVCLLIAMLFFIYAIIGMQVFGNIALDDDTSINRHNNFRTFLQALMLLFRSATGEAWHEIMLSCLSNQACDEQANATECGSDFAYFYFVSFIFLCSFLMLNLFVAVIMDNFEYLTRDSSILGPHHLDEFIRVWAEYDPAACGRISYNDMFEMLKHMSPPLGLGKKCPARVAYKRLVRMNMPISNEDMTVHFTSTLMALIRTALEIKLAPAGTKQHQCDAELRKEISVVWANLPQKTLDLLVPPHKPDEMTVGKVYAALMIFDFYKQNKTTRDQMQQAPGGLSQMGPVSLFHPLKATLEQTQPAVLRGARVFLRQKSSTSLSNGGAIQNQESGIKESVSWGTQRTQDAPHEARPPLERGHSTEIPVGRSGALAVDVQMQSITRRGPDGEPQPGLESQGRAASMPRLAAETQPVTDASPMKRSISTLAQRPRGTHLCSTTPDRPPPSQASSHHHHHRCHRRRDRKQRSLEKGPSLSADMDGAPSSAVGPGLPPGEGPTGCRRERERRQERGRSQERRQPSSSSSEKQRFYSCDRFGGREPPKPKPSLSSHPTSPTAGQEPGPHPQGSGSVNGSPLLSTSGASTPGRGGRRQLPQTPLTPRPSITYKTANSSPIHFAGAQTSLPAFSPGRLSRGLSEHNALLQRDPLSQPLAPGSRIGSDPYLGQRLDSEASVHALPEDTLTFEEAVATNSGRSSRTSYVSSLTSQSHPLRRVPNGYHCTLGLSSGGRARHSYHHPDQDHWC

Compound	IC50
O=C(OC/C=C/c1ccccc1)C1=CN=CC(C(=O)O)C1c1cccc(C(F)(F)F)c1 (configuration not stated)	1200 nM
COc1c(Cl)cc(C2C(C(=O)OC/C=C/c3ccccc3)=C(C(OC)OC)N=CC2C(=O)O)cc1Cl (configuration not stated)	1200 nM
O=C(OC/C=C/c1ccccc1)C1=CN=CC(C(=O)O)C1c1ccc(Cl)cc1 (configuration not stated)	1200 nM
COC(OC)C1=C(C(=O)OC/C=C/c2ccccc2)C(c2cccc(Cl)c2)C(C(=O)O)C=N1 (configuration not stated)	1100 nM
COC(OC)C1=C(C(=O)OC/C=C/c2ccccc2)C(c2ccc(Cl)cc2)C(C(=O)O)C=N1 (configuration not stated)	1100 nM

Continued, values first:

IC50	Compound
1100 nM	COC(OC)C1=C(C(=O)OC/C=C/c2ccccc2)C(c2cccc(C(F)(F)F)c2)C(C(=O)O)C=N1 (configuration not stated)
580 nM	COc1c(Cl)cc(C2C(C(=O)OC/C=C/c3ccccc3)=CN=CC2C(=O)O)cc1Cl (configuration not stated)
